Assay results published in ChEMBL document CHEMBL1926649, “New cholesterol esterase inhibitors based on rhodanine and thiazolidinedione scaffolds” (Bioorg Med Chem, 2011).

Legend:
[1] = Inhibition of pig pancreatic cholesterol esterase preincubated for 5 mins by spectrophotometry; set-up: species or system Sus scrofa
Method in brief: (§1)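 Porcine CEase in 100 mM sodium phosphate, 100 mM NaCl, pH 7.0, with 6 mM taurocholate (final), 3% acetonitrile, 3% DMSO. Inhibitor pre-mixed with 200 µM pNPB for 5 min at 25 °C. Reaction started with enzyme (10 ng/mL final), A405 followed for 6 min. Rates taken from linear steady-state turnover. Duplicates at five inhibitor concentrations. Residual activity at infinite [I] and IC50 come from non-linear regression of rate versus [I].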

Acetylcholinesterase = Acetylcholinesterase (Electrophorus electricus, UniProt O42275); assay: Inhibition of Electrophorus electricus acetylcholinesterase preincubated for 15 mins by spectrophotometry
[2] = Selectivity ratio of IC50 for Electrophorus electricus acetylcholinesterase to IC50 for pig cholesterol esterase
Method in brief: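 IC50 ratio taken between two assays. AChE: E. electricus enzyme, 15 min preincubation, ATCh 500 µM with DTNB, read at 412 nm, pH 7.3. Porcine CEase: 10 ng/mL, 5 min preincubation of inhibitor with substrate, pNPB 200 µM with taurocholate 6 mM, read at 405 nm, pH 7.0.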

Sus scrofa [3] = species on record: Sus scrofa; assay: Inhibition of pig pancreatic cholesterol esterase assessed as residual enzyme activity at infinite compound concentration preincubated for 5 mins by spectrophotometry; method in brief: as §1
[4] = Mixed inhibition of pig pancreatic cholesterol esterase preincubated for 5 mins by specific velocity plot analysis; set-up: species or system Sus scrofa
Method in brief: (§2)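 Porcine CEase, pNPB hydrolysis read at 405 nm, 25 °C, pH 7.0 phosphate/NaCl buffer with 6 mM taurocholate. Quadruplicates covered five inhibitor levels (2–10 µM) crossed with five substrate levels (100–300 µM), after a 5 min preincubation. The uninhibited rate at 200 µM substrate was set to 100%. Ki, α and β come from replots of specific velocity using σ/[1+σ], with σ = [S]/Km and a separately determined Km.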

Sus scrofa [5] = species on record: Sus scrofa; assay: Ratio of binding affinity to free pig pancreatic cholesterol esterase to binding affinity to substrate-bound pig pancreatic cholesterol esterase; method in brief: as §2

Acetylcholinesterase, sequence (O42275 whole entry): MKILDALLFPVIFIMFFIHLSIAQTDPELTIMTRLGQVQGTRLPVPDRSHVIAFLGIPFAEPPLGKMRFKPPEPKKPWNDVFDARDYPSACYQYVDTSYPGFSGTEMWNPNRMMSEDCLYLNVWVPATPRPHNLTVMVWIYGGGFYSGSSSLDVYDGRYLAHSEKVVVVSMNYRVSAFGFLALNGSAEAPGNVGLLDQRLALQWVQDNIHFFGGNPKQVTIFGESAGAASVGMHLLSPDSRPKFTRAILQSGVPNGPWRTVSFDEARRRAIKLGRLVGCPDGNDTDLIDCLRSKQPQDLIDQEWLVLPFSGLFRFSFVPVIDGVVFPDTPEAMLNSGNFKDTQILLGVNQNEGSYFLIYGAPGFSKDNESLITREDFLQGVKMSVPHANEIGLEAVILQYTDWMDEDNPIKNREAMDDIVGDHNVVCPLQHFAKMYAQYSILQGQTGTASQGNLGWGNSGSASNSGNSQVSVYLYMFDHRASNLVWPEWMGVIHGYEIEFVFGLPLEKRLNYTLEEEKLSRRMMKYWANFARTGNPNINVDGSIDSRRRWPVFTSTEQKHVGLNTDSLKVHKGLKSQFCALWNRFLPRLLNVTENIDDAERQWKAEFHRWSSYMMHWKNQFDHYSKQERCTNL

SMILES | IC50 [1] [µM] | IC50 (Acetylcholinesterase) [µM] | Ratio IC50 [2] | Activity (Sus scrofa [3]) [%] | Ki [4] [µM] | Ratio (Sus scrofa [5])
CCCc1ccccc1NC(=O)[C@H](COC(C)(C)C)NC(=O)c1ccc(/C=C2\SC(=S)NC2=O)cc1 | 6.07 | 21.6 | – | – | – | –
CCCc1ccccc1NC(=O)[C@H](Cc1ccccc1)NC(=O)c1ccc(/C=C2\SC(=S)NC2=O)cc1 | 40 | 43 | – | – | – | –
CCCc1ccccc1NC(=O)[C@H](Cc1ccccc1)NC(=O)c1ccc(/C=C2\SC(=O)NC2=O)cc1 | 40 | 14 | – | – | – | –
CCCc1ccccc1NC(=O)[C@H](COC(C)(C)C)NC(=O)c1ccc(/C=C2\SC(=O)NC2=O)cc1 | 85 | 66 | – | – | – | –
CCCc1ccccc1NC(=O)[C@H](CO)NC(=O)c1ccc(/C=C2\SC(=O)NC2=O)cc1 | 5.7 | > 100 | > 15 | 12 | – | –
CCCc1ccccc1NC(=O)[C@H](CO)NC(=O)c1ccc(/C=C2\SC(=S)NC2=O)cc1 | 31 | > 100 | – | – | – | –
CCCc1ccccc1OCC(O)COc1ccc(/C=C2\SC(=S)NC2=O)cc1 (racemic) | 1.76 | 5.14 | – | 18 | 1.22 | 5.5
O=C1NC(=O)/C(=C/c2ccc(C(=O)O)cc2)S1 | > 100 | > 100 | – | – | – | –
CCCc1ccccc1OCC(O)COc1ccc(/C=C2\SC(=O)NC2=O)cc1 (racemic) | 5.89 | > 100 | > 15 | 17 | – | –
CCCc1ccccc1NC(=O)[C@H](COCc1ccccc1)NC(=O)c1ccc(/C=C2\SC(=S)NC2=O)cc1 | 1.44 | 25 | 17 | 25 | – | –
O=C1NC(=S)S/C1=C\c1ccc(C(=O)O)cc1 | > 100 | > 100 | – | – | – | –
CCCc1ccccc1NC(=O)[C@H](C)NC(=O)c1ccc(/C=C2\SC(=O)NC2=O)cc1 | 54 | > 100 | – | – | – | –
O=C1NC(=O)/C(=C/c2ccccc2)S1 | > 100 | > 100 | – | – | – | –
CCCc1ccccc1NC(=O)[C@H](Cc1ccc(O)cc1)NC(=O)c1ccc(/C=C2\SC(=S)NC2=O)cc1 | 14.5 | 57 | – | – | – | –
CCCc1ccccc1NC(=O)[C@H](C)NC(=O)c1ccc(/C=C2\SC(=S)NC2=O)cc1 | 50 | > 100 | – | – | – | –
